Results filed as inconclusive are left out. Activity calls are given as the source filed them.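 The calls were made as follows: active = half-maximal potency at or below twice the top valid dose in every separate test run, with falling signal; inconclusive = runs disagree, or flat 30 to 70% inhibition, or poor fit; inactive = inactive in every run, including rising signal.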
Molecular target: Serine/threonine-protein kinase 33 (Homo sapiens) (UniProt Q9BYT3)
Test: inhibition of purified STK33 phosphorylating MBP – biochemical, ADP-Glo luminescence, dry powder, set 3, dose response (AID 602158)
Conditions: purified STK33, MBP phosphorylation
In short: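 System: purified STK33 kinase enzyme / Medium: MOPS-based assay buffer, pH 7.0, with BSA and BME / Also added: MBP substrate, ATP at Km / Schedule: 15 min RT preincubation, 60 min reaction / Detection: ADP-Glo luminescence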

Serine/threonine-protein kinase 33 (Homo sapiens), sequence (Q9BYT3 whole entry, looked up): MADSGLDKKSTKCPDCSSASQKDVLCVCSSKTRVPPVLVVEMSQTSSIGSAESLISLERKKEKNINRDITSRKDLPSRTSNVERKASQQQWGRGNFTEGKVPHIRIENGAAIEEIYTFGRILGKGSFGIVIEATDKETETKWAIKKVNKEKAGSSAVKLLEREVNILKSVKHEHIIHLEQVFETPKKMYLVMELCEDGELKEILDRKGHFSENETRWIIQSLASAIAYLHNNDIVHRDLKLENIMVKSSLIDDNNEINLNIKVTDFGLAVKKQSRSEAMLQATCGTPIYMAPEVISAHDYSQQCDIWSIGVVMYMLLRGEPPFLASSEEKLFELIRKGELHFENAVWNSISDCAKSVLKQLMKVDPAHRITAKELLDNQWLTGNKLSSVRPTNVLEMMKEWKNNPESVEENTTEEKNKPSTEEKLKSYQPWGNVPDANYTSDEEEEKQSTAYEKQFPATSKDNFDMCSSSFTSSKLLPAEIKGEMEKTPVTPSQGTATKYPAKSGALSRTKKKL

Structure (SMILES) | AC50 [nM]
O=C(Nc1ccccc1-c1nc2ccccc2[nH]c1=O)c1ccccc1F | 4860
O=C(Nc1ccccc1-c1nc2ccccc2[nH]c1=O)c1ccc(Cl)cc1 | 297
O=C(Nc1ccccc1-c1nc2ccccc2[nH]c1=O)c1ccccc1 | 165
COc1cccc(C(=O)Nc2ccccc2-c2nc3ccccc3[nH]c2=O)c1 | 2240
O=c1[nH]c2ccccc2nc1-c1ccccc1NS(=O)(=O)c1ccccc1 | 7250
O=c1[nH]c2ccccc2nc1-c1ccccc1NCc1ccccn1 | 1540
Cc1ccc(C(=O)Nc2ccccc2-c2nc3ccccc3[nH]c2=O)cc1 | 763
O=C(Nc1ccccc1-c1nc2ccccc2[nH]c1=O)c1ccc(Cl)s1 | 380
Cc1cccc(C(=O)Nc2ccccc2-c2nc3ccccc3[nH]c2=O)c1 | 1550
O=C(Nc1ccccc1-c1nc2ccccc2[nH]c1=O)c1nccs1 | 522

Same assay, conditions: purified STK33, MBP phosphorylation, at 10 µM (top of the series)

Structure (SMILES) | activity change, negative = inhibition
COc1ccccc1C(=O)Nc1ccccc1-c1nc2ccccc2[nH]c1=O | inactive
O=c1[nH]c2ccccc2nc1-c1ccccc1NCc1ccc(F)cc1 | inactive
O=c1[nH]c2ccccc2nc1-c1ccccc1NS(=O)(=O)c1cccs1 | inactive
O=c1[nH]c2ccccc2nc1-c1ccccc1NCc1cccnc1 | inactive
O=C(Nc1ccccc1-c1nc2cc3ccccc3cc2[nH]c1=O)c1cccs1 | inactive
O=C(Nc1ccccc1-c1nc2ccccc2[nH]c1=O)c1cc2ccccc2s1 | inactive
O=c1[nH]c2ccccc2nc1-c1ccccc1NCc1ccccc1 | inactive
CC(C)C(=O)Nc1ccccc1-c1nc2ccccc2[nH]c1=O | inactive
O=C(Nc1ccccc1-c1nc2ccccc2[nH]c1=O)C1CC1 | inactive
Cc1ccccc1C(=O)Nc1ccccc1-c1nc2ccccc2[nH]c1=O | inactive
O=C(Nc1ccccc1-c1nc2ccccc2[nH]c1=O)c1ccccc1Cl | inactive
O=c1[nH]c2ccccc2nc1-c1ccccc1NS(=O)(=O)c1cccnc1 | inactive
O=C(Nc1ccccc1-c1nc2ccccc2[nH]c1=O)C1CCCC1 | inactive
O=c1[nH]c2ccccc2nc1-c1ccccc1NCC1CC1 | inactive

Source: PubChem BioAssay AID602158 (Broad Institute, 2011)
